The values below come from the M2OR odorant receptor database.

This assay deals with T1, A0A140T8K0.
T1 sequence (whole entry): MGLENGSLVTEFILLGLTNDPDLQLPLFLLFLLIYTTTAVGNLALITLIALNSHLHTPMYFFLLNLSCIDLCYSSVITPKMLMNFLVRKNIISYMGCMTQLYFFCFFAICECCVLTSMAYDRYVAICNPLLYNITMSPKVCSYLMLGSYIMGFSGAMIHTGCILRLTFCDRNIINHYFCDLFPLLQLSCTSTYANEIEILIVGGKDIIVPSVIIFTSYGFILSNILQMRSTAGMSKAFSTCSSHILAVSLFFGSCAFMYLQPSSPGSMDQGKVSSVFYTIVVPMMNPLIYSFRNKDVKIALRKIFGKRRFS
The settings on record: stereoisomer not certain. The procedure, abridged: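 Values were gathered from published papers (main text and supplementary material), with extra details requested from the original authors when needed, and checked for typos and inconsistencies. Each receptor–molecule pair is called responsive (active) if the original authors judged the measured signal statistically different from baseline, and non-responsive (inactive) otherwise. Assay methods varied by source, often transient mammalian cell-line luciferase assays. Recorded details include cell line, G-protein, co-transfected protein and tags.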
Turning to `COc1cc(C(=O)O)ccc1O`, the “odorant receptor agonist call” value was “inactive”.
As for `CC12CCC(CC1=O)C2(C)C` (centres undefined), the “odorant receptor agonist call” value was “inactive”.
As to `CCCCCCCCCS`, the “odorant receptor agonist call” value was “inactive”.
Consider `CCC=CCCC=CC=O`, for which the “odorant receptor agonist call” value is “inactive”.
For the compound `CCCC(=O)C(C)=O`, the “odorant receptor agonist call” value is “inactive”.
Take `CCCCCC(=O)CC`: the “odorant receptor agonist call” value is “inactive”.
For `CC(=O)OCC=C(C)C`, the “odorant receptor agonist call” value is “inactive”.
Consider `CCCCCCCC(C)=O`, for which the “odorant receptor agonist call” value was “inactive”.
As to `CCCCCCCCC(=O)O`, the “odorant receptor agonist call” value is “inactive”.
Consider `c1ccccc1`, for which the “odorant receptor agonist call” value was “inactive”.
For the compound `O=C1CCOc2ccccc21`, the “odorant receptor agonist call” value is “inactive”.
With `CCOC(=O)C(C)C`, the “odorant receptor agonist call” value was “inactive”.
Turning to `CCCCCCCCCO`, the “odorant receptor agonist call” value was “inactive”.
Take `CCCCCC=O`: the “odorant receptor agonist call” value is “inactive”.
Regarding `C=CC(C)=CCC=C(C)CCC=C(C)C`, the “odorant receptor agonist call” value is “inactive”.
With `CC(C)=CCCC(C)=CCO`, the “odorant receptor agonist call” value was “inactive”.
`CC(C)=CCCC(C)CCO` (centres undefined): the “odorant receptor agonist call” value was “inactive”.
The entry for `C=CCOC(=O)CCCCCC` is “inactive”.
`CCCCCCCCS`: the “odorant receptor agonist call” value is “inactive”.
In the case of `CCCCCCCCCC(=O)[O-].[H+]`, the “odorant receptor agonist call” value was “inactive”.
Turning to `C=C(C)C1CCC(C)C(=O)C1` (centres undefined), the “odorant receptor agonist call” value is “inactive”.
Regarding `CC(=O)Oc1ccccc1`, the “odorant receptor agonist call” value was “inactive”.
In the case of `CCCCCC1=C(C)CCC1=O`, the “odorant receptor agonist call” value was “inactive”.
Turning to `CCCCCCOC(C)=O`, the “odorant receptor agonist call” value is “inactive”.
`CCCCCOC(=O)CCCCC`: the “odorant receptor agonist call” value was “inactive”.
Regarding `CCC(=O)C(=O)CC`, the “odorant receptor agonist call” value is “inactive”.
As for `CCCCC(C)=O`, the “odorant receptor agonist call” value was “inactive”.
`CCCCCCC(C)=O`: the “odorant receptor agonist call” value was “inactive”.
As for `CCC(=O)O`, the “odorant receptor agonist call” value is “inactive”.
As to `CCCCCCCCCCO`, the “odorant receptor agonist call” value was “inactive”.
The entry for `O=C(c1ccccc1)c1ccccc1` is “inactive”.
Take `CC(=O)OCc1ccccc1`: the “odorant receptor agonist call” value is “inactive”.
Consider `CCCCOC=O`, for which the “odorant receptor agonist call” value is “inactive”.
The entry for `C=C(C)C1CCC2(C)OC2C1` (centres undefined) is “inactive”; for `O=C1Cc2ccccc2O1` it is “inactive”.
Turning to `CCCCCCCO`, the “odorant receptor agonist call” value was “inactive”.
Regarding `CCCCC(=O)CC`, the “odorant receptor agonist call” value was “inactive”.
In the case of `CCCCCCCCO`, the “odorant receptor agonist call” value is “inactive”.
Consider `CCCCCCO`, for which the “odorant receptor agonist call” value was “inactive”.
